# Experimental data as given in ChEMBL document CHEMBL3085685, “In vitro and in vivo antileishmanial and trypanocidal studies of new N-benzene- and N-naphthalenesulfonamide derivatives” (J Med Chem, 2013).
# Columns and labels:
# Trypanosoma cruzi = test: Trypanocidal activity against extracellular epimastigote stage of Trypanosoma cruzi CL-B5 assessed as reduction of parasite load after 72 hrs by CPRG-based colorimetric analysis
# [1] = Cytotoxicity against mouse J774 cells assessed as reduction of cell viability after 24 hrs by resazurin dye-based fluorometric analysis
# Method in brief: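 J774 macrophages in RPMI 1640 with 10% heat-inactivated FBS, seeded at 5 × 10^4 cells/well and attached 24 h at 37 °C, 5% CO2. Medium swapped for drug dilutions for 24 h. Then 2.5 mM resazurin stock added for 3 h, fluorescence read at 535 nm excitation / 590 nm emission. Triplicate; CC50 from probit analysis.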
# Leishmania infantum = test: Leishmanicidal activity against extracellular promastigote stage of Leishmania infantum MCAN/ES/96/BCN150 assessed as reduction of parasite load after 48 hrs by resazurin dye-based fluorometric analysis; assay type: functional, organism-based
# Method in brief: (§1)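 Log-phase promastigotes cultured in Schneider's medium with 20% heat-inactivated FBS at 26 °C, 2.5 × 10^5 per well. DMSO-dissolved compounds added as 2-fold serial dilutions, final DMSO ≤0.2% (v/v), 48 h at 26 °C. Growth read by 2.5 mM resazurin stock, fluorescence 535/590 nm. Triplicate; IC50 by probit analysis.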
# Leishmania amazonensis = test: Leishmanicidal activity against extracellular promastigote stage of Leishmania amazonensis MHOM/Br/79/Maria assessed as reduction of parasite load after 48 hrs by resazurin dye-based fluorometric analysis; assay type: functional, organism-based; conditions: Leishmania amazonensis, MHOM/Br/79/Maria, 48 h; read-out: IC50
# Method in brief: as §1
# Leishmania braziliensis = test: Leishmanicidal activity against extracellular promastigote stage of Leishmania braziliensis 2903 assessed as reduction of parasite load after 48 hrs by resazurin dye-based fluorometric analysis; assay type: functional, organism-based; conditions: Leishmania braziliensis, 2903, 48 h; read-out: IC50
# Method in brief: as §1
# Leishmania guyanensis = test: Leishmanicidal activity against extracellular promastigote stage of Leishmania guyanensis 141/93 assessed as reduction of parasite load after 48 hrs by resazurin dye-based fluorometric analysis; assay type: functional, organism-based; conditions: Leishmania guyanensis, 141/93, 48 h; read-out: IC50
# Method in brief: as §1
# [2] = Leishmania infantum, MCAN/ES/96/BCN150, 48 h, read-out: IC50
# [3] = Trypanosoma cruzi, CL-B5, 72 h, read-out: IC50
SMILES,IC50 (Trypanosoma cruzi),CC50 at 24 h [1] [µM],IC50 (Leishmania infantum; [2]) [µM],IC50 (Leishmania amazonensis) [µM],IC50 (Leishmania braziliensis) [µM],IC50 (Leishmania guyanensis) [µM],IC50 (Trypanosoma cruzi; [3]) [µM],IC50 (Leishmania infantum)
O=S(=O)(Nc1nccc2ccccc12)c1ccc(Cl)cc1,Not Active,≥ 300,51.4,82.8,37,4.3,,
O=S(=O)(Nc1ccc2[nH]ncc2c1)c1cccc2ccccc12,,30,37.3,37.7,39.7,52.8,,
Cc1cc2cc(NS(=O)(=O)c3ccc(F)cc3)ccc2[nH]1,,40.4,34.5,12.5,42.7,117,,
O=[N+]([O-])c1ccc(S(=O)(=O)Nc2ncccn2)cc1,,≥ 300,76.4,68.6,48.8,46.4,156,
O=[N+]([O-])c1ccc(S(=O)(=O)Nc2nccc3ccccc23)cc1,,41.3,39.5,27,42.5,24.6,136,
O=[N+]([O-])c1ccc(S(=O)(=O)Nc2ccc3cn[nH]c3c2)cc1,Not Active,≥ 300,43.3,60.3,21.7,48.1,,
Cc1cc2cc(NS(=O)(=O)c3ccc([N+](=O)[O-])cc3)ccc2[nH]1,,132,35.2,15.8,16.8,19.6,,
O=S(=O)(Nc1nccc2ccccc12)c1ccccc1,,≥ 300,,93.5,162,93.5,,Not Active
O=S(=O)(Nc1cccc2cnccc12)c1ccc(Cl)cc1,,60.8,21,8.4,29.8,22.6,,
Cc1cc2cc(NS(=O)(=O)c3cccc4ccccc34)ccc2[nH]1,,24.6,11.9,7.4,11.6,13.6,,
CC1CCCN(S(=O)(=O)c2ccccc2)C1 (stereo not drawn),Not Active,≥ 300,112,40.9,115,54.3,,
Cc1cc2cc(NS(=O)(=O)c3ccc(Cl)cc3)ccc2[nH]1,,195,12.4,18.2,23,10.4,,
O=S(=O)(Nc1ccc2[nH]ncc2c1)c1ccc(F)cc1,Not Active,≥ 300,65.4,116,86.6,102,,
O=S(=O)(Nc1ccc2nccnc2c1)c1ccc(F)cc1,,43.9,33.4,14.2,13.4,29.8,,
O=[N+]([O-])c1ccc(S(=O)(=O)Nc2ccc3[nH]ncc3c2)cc1,,133,61.3,66.7,80.8,140,,
O=[N+]([O-])c1ccc(S(=O)(=O)Nc2ccc3ncsc3c2)cc1,Not Active,≥ 300,85.5,89.6,31,53.7,,
O=S(=O)(Nc1ccc2nccnc2c1)c1ccc(Cl)cc1,,23.8,51.5,46.2,80.9,25.9,,
O=[N+]([O-])c1ccc(S(=O)(=O)Nc2ccc3nccnc3c2)cc1,Not Active,≥ 300,81.7,198,60.8,101,,
